This passage reports self-cleavage results from the RNAGym collection of RNA variant scans (doi:10.1002/anie.201605470).

Sequences and labels used below:
B1: Osa-1-4 twister ribozyme (parent)
chain: CCGCCUAACACUGCCAAUGCCGGUCCCAAGCCCGGAUAAAAGUGGAGGGGGCGG

The data set covers variants of B1. Description: self-cleavage, relative activity (ratio to wild type); higher = more cleavage; co-transcriptional. The gist of the method:
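The 48 positions downstream of the cleavage site in a 54-nucleotide Oryza sativa twister ribozyme template were synthesised at 97 % wild-type base and 1 % of each other base. The template was transcribed in vitro at 37 °C for 2 h, with self-cleavage allowed during transcription. Reads with or without upstream sequence after deep sequencing marked cleavage status, and relative activity is fraction cleaved normalised to wild type.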
As to CCGCCUAACACUGCCAAUGCCGGUCCCAAACCCGGAUAAACGUGGAGGGGGCGG, the self-cleavage amounted to 0.05.
As for CCGCCUAACACUGCCAAUGCCGGUCCCAAUCCCGGAUAAACGUGGAGGGGGCGG, the self-cleavage is 0.04.
Turning to CCGCCUAACACUGCCAAUGCCGGUCCCAACCCCGGAUAAACGUGGAGGGGGCGG, the self-cleavage was determined as 0.05.
CCGCCUAACACUGCCAAUGCCGGUCCCAAGCCCGGAUAAACGUGGAGGGGGCAG: the self-cleavage was 0.73.
In the case of CCGCCUAACACUGCCAAUGCCGGUCCCAAGCCCGGAUAAACGUGGAGGGGGCCG, the self-cleavage was 0.08.
With CCGCCUAACACUGCCAAUGCCGGUCCCAAGCCCGGAUAAACGUGGAGGGGGCUG the figure was 0.28; with CCGCCUAACACUGCCAAUGCCGGACCCAAGCCCGGAUAAACGUGGAGGGGGCGG, 0.13; with CCGCCUAACACUGCCAAUGCCGGGCCCAAGCCCGGAUAAACGUGGAGGGGGCGG, 0.03.
With CCGCCUAACACUGCCAAUGCCGGCCCCAAGCCCGGAUAAACGUGGAGGGGGCGG, the self-cleavage is 0.1.
Consider CCGCCUAACACUGCCAAUGUCGGUCCCAAGCCCGGAUAAACGUGGAGGGGGCGG, for which the self-cleavage came to 0.95.
For CCGCCUAACACUGCCAAUGCCGGUCCCAAGCCCGUAUAAACGUGGAGGGGGCGG, the self-cleavage came to 0.76.
Turning to CCGCCUAACACUGCCAAUGCCGGUCCCAAGCCCGAAUAAACGUGGAGGGGGCGG, the self-cleavage was found to be 0.81.
Turning to CCGCCUAACACUGCCAAUGCCGGUCCCAAGCCCGCAUAAACGUGGAGGGGGCGG, the self-cleavage was 0.63.
With CCGCCUAACACUGCCAAUGCCGGUCCCAAGCCCGGAUAAACCUGGAGGGGGCGG the figure was 0.12; with CCGCCUAACACUGCCAAUGCCGGUCCCAAGCCCGGAUAAACUUGGAGGGGGCGG, 0.11; with CCGCCUAACACUGCCAAUGCCGGUCCCAAGCCCGGAUAAACAUGGAGGGGGCGG, 0.19.
In the case of CCGCCUAACACGGCCAAUGCCGGUCCCAAGCCCGGAUAAACGUGGAGGGGGCGG, the self-cleavage was 0.8.
For the variant CCGCCUAACACCGCCAAUGCCGGUCCCAAGCCCGGAUAAACGUGGAGGGGGCGG, the self-cleavage was 0.55.
CCGCCUAACACAGCCAAUGCCGGUCCCAAGCCCGGAUAAACGUGGAGGGGGCGG: the self-cleavage worked out at 0.97.
Turning to CCGCCUAACACUGCCAAUGCCGGUCCCAAGCUCGGAUAAACGUGGAGGGGGCGG, the self-cleavage stood at 0.09.
In the case of CCGCCUAACACUGCCAAUGCCGGUCCCAAGCGCGGAUAAACGUGGAGGGGGCGG, the self-cleavage was 0.11.
As to CCGCCUAACACUGCCAAUGCCGGUCCCAAGCACGGAUAAACGUGGAGGGGGCGG, the self-cleavage came out at 0.08.
CCGCCUAACACUGCCAAUGCCGGUCCCAAGCCCGGAUAAACGUGGAGUGGGCGG: the self-cleavage came out at 0.07.
Consider CCGCCUAACACUGCCAAUGCCGGUCCCAAGCCCGGAUAAACGUGGAGCGGGCGG, for which the self-cleavage is 0.1.
With CCGCCUAACACUGCCAAUGCCGGUCCCAAGCCCGGAUAAACGUGGAGAGGGCGG the figure was 0.08.
For the variant CCGCCUAACACUGCCAACGCCGGUCCCAAGCCCGGAUAAACGUGGAGGGGGCGG, the self-cleavage stood at 0.8.
CCGCCUAACACUGCCAAGGCCGGUCCCAAGCCCGGAUAAACGUGGAGGGGGCGG: the self-cleavage stood at 0.85.
CCGCCUAACACUGCCAAAGCCGGUCCCAAGCCCGGAUAAACGUGGAGGGGGCGG: the self-cleavage is 0.92.
Take CCGCCUAACACUGCCAAUGCGGGUCCCAAGCCCGGAUAAACGUGGAGGGGGCGG: the self-cleavage is 0.08.
With CCGCCUAACACUGCCAAUGCUGGUCCCAAGCCCGGAUAAACGUGGAGGGGGCGG, the self-cleavage came to 1.04.
As for CCGCCUAACACUGCCAAUGCAGGUCCCAAGCCCGGAUAAACGUGGAGGGGGCGG, the self-cleavage was 0.45.
Take CCGCCUAACACUGCCAAUGCCAGUCCCAAGCCCGGAUAAACGUGGAGGGGGCGG: the self-cleavage came out at 0.8.
Turning to CCGCCUAACACUGCCAAUGCCUGUCCCAAGCCCGGAUAAACGUGGAGGGGGCGG, the self-cleavage stood at 0.49.
With CCGCCUAACACUGCCAAUGCCCGUCCCAAGCCCGGAUAAACGUGGAGGGGGCGG the figure was 0.05.
With CCGCCUAACACUGCCAAUGCCGGUCCCAAGCCCGGAUAAACGUGGAGGGGUCGG the figure was 0.16; with CCGCCUAACACUGCCAAUGCCGGUCCCAAGCCCGGAUAAACGUGGAGGGGCCGG, 0.07.
For the variant CCGCCUAACACUGCCAAUGCCGGUCCCAAGCCCGGAUAAACGUGGAGGGGACGG, the self-cleavage is 0.28.
With CCGCCUAACACUGCCAAUGCCGGUCCCAAGCCCGGAUAAAGGUGGAGGGGGCGG the figure was 0.84.
Turning to CCGCCUAACACUGCCAAUGCCGGUCCCAAGCCCGGAUAAACGUGGAGGGGGCGU, the self-cleavage was found to be 0.89.
With CCGCCUAACACUGCCAAUGCCGGUCCCAAGCCCGGAUAAACGUGGAGGGGGCGC, the self-cleavage was 0.85.
As for CCGCCUAACACUGCCAAUGCCGGUCCCAAGCCCGGAUAAACGUGGAGGGGGCGA, the self-cleavage came to 0.92.
With CCGCCUAACACUGCCAAUGCCGGUCCCAAGCCCGGAUAAACGUGAAGGGGGCGG the figure was 0.13; with CCGCCUAACACUGCCAAUGCCGGUCCCAAGCCCGGAUAAACGUGCAGGGGGCGG, 0.06; with CCGCCUAACACUGCCAAUGCCGGUCCCAAGCCCGGAUAAACGUGUAGGGGGCGG, 0.11.
As to CCGCCUAACACUGCCAAUGCCGGUCCCAAGCCCGGAUAAACGUUGAGGGGGCGG, the self-cleavage turned out to be 0.9.
For CCGCCUAACACUGCCAAUGCCGGUCCCAAGCCCGGAUAAACGUCGAGGGGGCGG, the self-cleavage is 0.97.
The result for CCGCCUAACACUGCCAAUGCCGGUCCCAAGCCCGGAUAAACGUAGAGGGGGCGG reads 0.81; that for CCGCCUAACACUGCCAAUGCCGGUCCCAAGCCUGGAUAAACGUGGAGGGGGCGG, 0.7.
